IDE cell activ: human IDE activators in live cells, primary screen, fluorescence polarization, HEK cells, FAbeta-B substrate | Insulin-degrading enzyme (Homo sapiens), P14735 | activation, % at 5.96 µM | 0.073% of 340,000 active | FAbeta-B cleavage; 0% vehicle, 100% cell-free pure enzyme wells;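 active means activation above the mean of all tested compounds plus 3 SD, set per screening campaign, cut at about 17% in these data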
HNF4A DNA FP: change in binding of human HNF4A to DNA, primary screen, biochemical, fluorescence polarization, FITC-DNA | activity change, % at 10 µM | 1 h | Hepatocyte nuclear factor 4-alpha (Homo sapiens), P41235 | 0.3% of 360,000 active; in the data active means activity change above about 30%, passing the limit was not always enough
TPT1 inhibitor: Candida albicans TPT1 enzyme inhibitors, primary screen, biochemical, fluorescence polarization. tRNA 2'-phosphotransferase TPT1 (Candida albicans SC5314). recombinant caTPT1, FP RNA substrate dephosphorylation. inhibition, % at 5 µM. 0.81% of 300,000 active;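 active means inhibition above the mean of all tested compounds plus 3 SD, set per screening campaign, cut at about 24% in these data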
CSN inh: inhibitors of CSN-mediated cullin deneddylation, primary screen, biochemical, fluorescence polarization, uHTS. COP9 signalosome complex subunit 5 (Homo sapiens), Q92905. Purified CSN, SCF-Nedd8-OG deneddylation. inhibition, % at 12.5 µM. 0.38% of 360,000 active;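 active means pattern-corrected inhibition above about 35%, with an unprinted fluorescence ratio check between 0.5 and 1.5, limit read from the data, passing the limit was not always enough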
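Test system: purified human Csn5 enzyme expressed in HEK293T cells. Amount: 0.24 nM enzyme. Reagent: SCFSkp2-Nedd8OG substrate at 10 nM final. Schedule: 90 min incubation of compound, enzyme and substrate at room temperature. Detection: fluorescence polarization. Read-out: % inhibition of substrate cleavage by Csn5.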
Rpn11 inh: Rpn11 (PSMD14) deubiquitinase inhibitors, primary screen, biochemical, fluorescence polarization, uHTS | human 26S proteasome, Ub4-pepOG fluorescence polarization; 20S core pre-blocked with epoxomicin | calls only at 20 µM | 0.59% of 360,000 active | 26S proteasome non-ATPase regulatory subunit 14 (Homo sapiens), O00487;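 active means inhibition at 20 µM, scaled to each plate's controls, above about 33%, limit read from the data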
IDE cell inh: human IDE inhibitors in live cells, primary screen, fluorescence polarization, HEK cells, FAbetaB substrate. Insulin-degrading enzyme (Homo sapiens), P14735. FAbetaB cleavage. inhibition, % at 5.59 µM. 0.41% of 320,000 active;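 active means percent inhibition above the average of all tested compounds plus 3 SD, set per screening campaign, cut at about 16% in these data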;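 further: IDE supplied by intact live HEK cells; FP after avidin binding of uncleaved biotin substrate so inhibition keeps polarization high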
Rpn11 confirm: Rpn11 (PSMD14) deubiquitinase inhibitors, confirmation, biochemical, fluorescence polarization, single concentration; shares compounds with Rpn11 inh; purified human 26S proteasome, Ub4-pepOG fluorescence polarization; proteasome pretreated with epoxomicin; inhibition, % at 20 µM; 29% of 1,900 active
MMP-2 counter: MMP-2 enzyme inhibition, confirmation, counter-screen for RPN11 inhibitor project, biochemical, fluorescence, single concentration; shares compounds with Rpn11 inh; recombinant MMP-2, FRET peptide cleavage fluorescence; inhibition, % at 20 µM; 4% of 1,900 active;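 further: human MMP-2 activated beforehand with APMA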
Thrombin inh: bovine thrombin protease inhibition, confirmation, counter-screen for Rpn11 inhibitor project, biochemical, fluorescence polarization, single concentration; inhibition, % at 20 µM; 13% of 1,900 active; bovine thrombin cleavage of Ub4-pepOG; shares compounds with Rpn11 inh;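 active means mean inhibition at least 40% at 20 µM, or signal 3 deviations below plate average, so some actives read negative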
Target sequence (P00735 whole entry, looked up): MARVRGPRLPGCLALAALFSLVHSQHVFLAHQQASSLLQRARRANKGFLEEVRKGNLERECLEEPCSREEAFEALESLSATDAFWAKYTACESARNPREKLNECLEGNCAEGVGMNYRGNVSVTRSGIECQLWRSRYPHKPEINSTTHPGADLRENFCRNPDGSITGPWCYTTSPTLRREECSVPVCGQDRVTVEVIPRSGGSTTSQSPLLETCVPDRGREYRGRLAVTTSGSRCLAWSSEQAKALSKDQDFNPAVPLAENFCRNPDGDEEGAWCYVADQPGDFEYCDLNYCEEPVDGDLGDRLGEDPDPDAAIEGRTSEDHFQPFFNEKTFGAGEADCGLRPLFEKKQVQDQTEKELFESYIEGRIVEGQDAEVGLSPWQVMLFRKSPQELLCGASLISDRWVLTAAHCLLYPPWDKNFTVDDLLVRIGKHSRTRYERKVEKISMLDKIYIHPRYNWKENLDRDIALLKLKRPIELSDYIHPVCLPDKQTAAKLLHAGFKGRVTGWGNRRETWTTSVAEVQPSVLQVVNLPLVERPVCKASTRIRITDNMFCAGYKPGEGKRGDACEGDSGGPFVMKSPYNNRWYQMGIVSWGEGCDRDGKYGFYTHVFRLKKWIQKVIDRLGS
Of the large screens only hits and unclear results are named; the others gave an inactive call (follow-up assays come after a bar, where shown). This is a sample that favours compounds with a hit; in the whole collection about 1.7% have one here. Unless noted, no stated cut-off is given here; in the data, active means inhibition above about 40%; inactive means the rest.

NC(c1ccccc1)c1cccnc1 (configuration not stated)	none
COc1ccc([N+](=O)[O-])cc1NC(=O)C(C)Sc1nc(C)c(C)c(C)n1 (configuration not stated)	none
O=C(Cn1c(C(F)(F)F)nc2ccccc21)N1CCCC1	Rpn11 inh active | Rpn11 confirm inactive | MMP-2 counter inactive | Thrombin inh inactive
CC(=O)NC1=CC(=C[N+](=O)[O-])C=C1O	none (no result: TPT1 inhibitor, IDE cell inh)
Cc1cc2nc3c(=O)n(CCc4ccccc4)c(=O)[nH]c3nc2cc1N	none
Cc1c(NC(=O)Nc2ccccc2[N+](=O)[O-])c(=O)n(-c2ccccc2)n1C	none
CN1CCN(C(=O)CCCN2C(=O)/C(=C/c3cccc(Br)c3)SC2=S)CC1	none (no result: TPT1 inhibitor, IDE cell inh)
CC(=O)C1=C(C)NC(SCC(=O)c2ccc(Cl)c(Cl)c2)=C(C#N)C1c1ccco1 (configuration not stated)	Rpn11 inh active | Rpn11 confirm inactive | MMP-2 counter 44.6 | Thrombin inh inactive
COc1cc(/C=N/Nc2ccc([N+](=O)[O-])cc2S(=O)(=O)N2CCOCC2)cc(OC)c1OC	Rpn11 inh active | Rpn11 confirm inactive | MMP-2 counter inactive | Thrombin inh inactive
CCc1nn(C(C)C(=O)NCCN2CCCCCC2)c(=O)c2cc3occc3n12 (configuration not stated)	none
Cc1nn(-c2ccc(N3CCCCC3)nn2)c(C)c1CCC(=O)Nc1cc(F)ccc1F	none
COc1cc(/C=N/OCC(=O)Nc2cc(C)cc(C)c2)ccc1OCc1ccc(Cl)cc1	Rpn11 inh active | Rpn11 confirm inactive | MMP-2 counter inactive | Thrombin inh inactive
COc1ccc(N2CCN(C(=O)Cc3ccc(S(=O)(=O)N4CCOCC4)s3)CC2)cc1	Rpn11 inh active | Rpn11 confirm inactive | MMP-2 counter inactive | Thrombin inh inactive
COc1ccc(-n2nnc3c(=O)n(CC(=O)Nc4ccc5c(c4)OCCO5)cnc32)cc1OC	Rpn11 inh active | Rpn11 confirm inactive | MMP-2 counter inactive | Thrombin inh inactive
CC(=O)Cn1c(C(F)(F)F)nc2ccccc21	none
O=c1cc(-c2c(F)c(F)c(F)c(F)c2F)oc2ccccc12	none
CCC(C)(C)n1nnnc1C(c1ccc2ncccc2c1)N1CCN(c2ccc(O)cc2)CC1 (configuration not stated)	none
CN(C)CCN(C(=O)/C=C/c1cccs1)c1nc2c(F)cc(F)cc2s1	Rpn11 inh active | Rpn11 confirm inactive | MMP-2 counter inactive | Thrombin inh inactive
Cc1cc(C)c(S(=O)(=O)n2ccc(-c3ccc(OCCN(C)c4ccccn4)cc3)n2)c(C)c1	Rpn11 inh active | Rpn11 confirm inactive | MMP-2 counter inactive | Thrombin inh inactive
Cc1ccc(N(CC(=O)NCCSCc2ccco2)S(=O)(=O)c2ccc(C)cc2)cc1	Rpn11 inh active | Rpn11 confirm inactive | MMP-2 counter inactive | Thrombin inh inactive
CCOC(=O)N1CCN(c2cc(=O)n(C3CCCCC3)c(=O)[nH]2)CC1	none
COC(=O)c1ccc(Nc2nc(-c3ccncc3)nc3ccccc23)cc1	Rpn11 inh active | Rpn11 confirm inactive | MMP-2 counter inactive | Thrombin inh inactive
COc1ccc(-n2c(Cc3cc(=O)[nH]c(=O)[nH]3)nnc2SCC(=O)Nc2cc(C(F)(F)F)ccc2Cl)cc1	none
O=C(N=Nc1c(O)[nH]c2ccc([N+](=O)[O-])cc12)c1cc(-c2ccccc2Cl)nc2ccccc12	Rpn11 inh active | Rpn11 confirm inactive | MMP-2 counter inactive | Thrombin inh inactive
O=C(NNC(=O)C12CC3CC(CC(C3)C1)C2)c1ccccc1F	none
C#CCOCCOCCOCCNc1nc(N2CCN(C(=O)[C@H](CCC(=O)O)n3cc(C(N)[C@H](C)CC)nn3)CC2)nc(N2CCN(C(=O)[C@H](Cc3ccc(O)cc3)n3cc(C(N)[C@H](C)CC)nn3)CC2)n1 (some centres not stated)	none
Cn1c(CO)cnc1SCc1ccc(Cl)cc1	Rpn11 inh active | Rpn11 confirm inactive | MMP-2 counter inactive | Thrombin inh inactive
CCOC(=O)C1=C(O)/C(=C/c2ccc(-c3ccccc3C(=O)O)o2)SC1=Nc1ccc(OC)cc1	Rpn11 inh active (no result: TPT1 inhibitor, IDE cell inh) | Rpn11 confirm 60 | MMP-2 counter inactive | Thrombin inh 41
CCc1ccc(N=Nc2ccc(O)c3[nH]cnc23)cc1	HNF4A DNA FP 41.5, Rpn11 inh active (no result: TPT1 inhibitor) | Rpn11 confirm inactive | MMP-2 counter inactive | Thrombin inh inactive
CCC(=O)Nc1nc2c(s1)COc1ccccc1-2	none
COCCCn1c(SCc2nc3ccccc3c(=O)[nH]2)nc2ccccc2c1=O	Rpn11 inh active | Rpn11 confirm inactive | MMP-2 counter inactive | Thrombin inh inactive
O=C(/C=C/c1ccc(Br)cc1)c1ccc(NC(=O)c2ccco2)cc1	Rpn11 inh active | Rpn11 confirm inactive | MMP-2 counter inactive | Thrombin inh inactive
COc1ccc(C)cc1S(=O)(=O)N1CCN(S(=O)(=O)c2cc(C)ccc2OC)C(C)C1 (configuration not stated)	none
CC[n+]1c(/C=C/N(C)c2ccccc2)oc2ccc(Cl)cc21	none
Cc1ccc(-c2c(C(=O)N/N=C/c3ccoc3)nnn2-c2nonc2N)cc1	none
O=c1c2ccccc2c(C=NCc2ccccn2)c(O)n1-c1ccccc1	Rpn11 inh active | Rpn11 confirm inactive | MMP-2 counter inactive | Thrombin inh inactive
CNC(=O)C(=O)NCC1OCCN1S(=O)(=O)c1ccc([N+](=O)[O-])cc1 (configuration not stated)	none
CC(C)=CCC/C(C)=C/CNC(=O)C[C@H]1C[C@H](C(=O)N2CCOCC2)[C@@]2(CCC3CCCC3)c3[nH]c4cc(-c5ccco5)ccc4c3CCN2C1=O	Rpn11 inh active (no result: TPT1 inhibitor, IDE cell inh) | Rpn11 confirm inactive | MMP-2 counter inactive | Thrombin inh inactive
N=c1c(S(=O)(=O)c2ccccc2)cc2c(=O)n3ccccc3nc2n1C1CCCC1	Rpn11 inh active | Rpn11 confirm inactive | MMP-2 counter inactive | Thrombin inh inactive
C=CCNC(=O)/C(C#N)=C/c1c(N(Cc2ccccc2)Cc2ccccc2)nc2ccccn2c1=O	Rpn11 inh active | Rpn11 confirm inactive | MMP-2 counter inactive | Thrombin inh inactive
